The full list was thinned out, with hits kept by preference.
S1P4 agonist: agonists of human S1P4 receptor | O95977 | S1P4-expressing cell line, agonist reporter assay | activation, % at 4.98 µM | 220,000 compounds, 0.35% hits | AID 1509; in the data active = activation above about 11%;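 also: 0% = DMSO vehicle and 100% = reference agonist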
S1P3 antag: blocks the human S1P3 receptor | Q99500 | CHO S1P3 NFAT-BLA reporter, FRET fluorescence, antagonist mode | inhibition, % at 4.98 µM | 170,000 compounds, 0.27% hits;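 active = inhibition above the plate cutoff, the mean inhibition of test wells on that plate plus 3 SD, cut at about 28% in these data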;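 also: cells challenged with S1P at its EC80 of 0.8 µM; blue over green emission ratio from cleaved BLA substrate after 4 h stimulation; 0% = S1P-stimulated wells and 100% = unstimulated DMSO-only wells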
S1P4 antag: human S1P4 receptor antagonism; O95977; S1P4-expressing cells, antagonist mode, reporter read-out; inhibition, % at 4.98 µM; 220,000 compounds, 0.26% hits; AID 1510; in the data active = inhibition above about 29%;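 also: 0% = wells stimulated with agonist and 100% = vehicle wells without agonist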
Lmaj promast: Leishmania major promastigote growth inhibition; Leishmania major promastigotes, resazurin fluorescence viability; inhibition, % at 10 µM; 200,000 compounds, 9% hits; AID 1063; in the data active = inhibition above about 50%;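 also: promastigotes grown with compound for 44 hours at 28 °C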
Mdm2 ligase inh: Mdm2 E3 ligase (human) inhibition; AID 1230; 210,000 compounds, 0.11% hits; signal enhancement, % at 5 µM; cell-based MDM2 ubiquitination luciferase reporter, 2 h; 0 = plate control, 100 = twice control, blank-subtracted;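 active = signal enhancement of 30% or more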;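 also: luminescence tracks abundance of the self-degrading MDM2-luciferase fusion protein; higher signal means inhibition of MDM2 E3 ligase activity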
Target sequence (Q00987 whole entry, looked up, the tested form may be a part): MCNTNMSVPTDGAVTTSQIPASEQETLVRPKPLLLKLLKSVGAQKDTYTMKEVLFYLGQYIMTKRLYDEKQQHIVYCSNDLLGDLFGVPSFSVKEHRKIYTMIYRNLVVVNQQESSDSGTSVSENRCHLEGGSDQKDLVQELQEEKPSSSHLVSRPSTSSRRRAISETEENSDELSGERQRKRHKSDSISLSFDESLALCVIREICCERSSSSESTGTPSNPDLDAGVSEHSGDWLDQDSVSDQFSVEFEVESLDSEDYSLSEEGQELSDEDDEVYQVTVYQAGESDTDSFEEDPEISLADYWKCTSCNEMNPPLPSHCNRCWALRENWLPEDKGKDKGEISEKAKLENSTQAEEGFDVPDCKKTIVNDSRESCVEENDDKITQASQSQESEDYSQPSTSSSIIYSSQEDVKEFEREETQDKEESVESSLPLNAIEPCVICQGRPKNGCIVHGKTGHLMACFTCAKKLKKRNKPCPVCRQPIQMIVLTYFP
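Material: stable MDM2–luciferase fusion reporter cells / Quantity: 2000 cells/well / Dosing: single 5 µM compound dose, 0.2% final DMSO / Buffer or medium: DMEM / Schedule: 4 h cell settling then 2 h compound exposure, 37 °C / Detection: luminescence with SteadyLite reagent, 15 min at room temperature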
* = called active by the depositor; . = no result given.

SMILES	S1P4 agonist	S1P3 antag	S1P4 antag	Lmaj promast	Mdm2 ligase inh
Cc1nc(-c2ccccc2)sc1C(=O)/C=C/c1ccc(Cl)cc1	2	.	6	63*	-1
O=C1CN(C(=O)COc2ccc(F)cc2Br)c2ccccc2N1	2	-7	3	-2	8
CCCCCOc1ccc(C(=O)NC(CCC)C(=O)O)cc1 (configuration not stated)	2	-23	-12	3	-14
Cc1c(C(O)CN2CCN(Cc3ccc4c(c3)OCO4)CC2)c2ccccc2n1C (configuration not stated)	1	8	-22	100*	-1
COc1cc(/C=C2\C(=O)N(CCC#N)N=C2C)ccc1OCC(=O)Nc1ccccc1	-2	-14	-9	60*	-11
Cc1ccc(N(C(=O)Cn2nnc3ccccc32)C(C(=O)NC2CCCCC2)c2cn(C)nc2C)cc1 (configuration not stated)	1	12	-1	8	6
CCOC(=O)N1CCC(n2c(SCC(=O)NCc3ccccc3)nc3ccccc3c2=O)CC1	0	.	-4	81*	-6
O=C(Nc1cc([N+](=O)[O-])ccc1Cl)C(Sc1ccccc1)c1ccccc1 (configuration not stated)	1	-1	4	96*	-14
Cc1nc2nc(-c3ccc(Cl)cc3)[nH]n2c(=O)c1Cc1ccccc1	1	.	-6	-8	-6
Cc1ccc(NC(=O)CN2CCN(S(=O)(=O)c3cccs3)CC2)cc1S(=O)(=O)N(C)C	2	4	-9	6	-1
C=CCN=c1scc(-c2ccc3c(c2)NC(=O)CO3)n1/N=C(\C)c1ccccn1	-3	9	-5	57*	-21
CCC(C)[C@H](NC(=O)NCc1ccc(S(N)(=O)=O)cc1)C(=O)O (some centres not stated)	0	-3	3	.	-3
O=C(Cn1ccc(C(F)(F)F)n1)N/N=C/c1ccc(N2CCOCC2)cc1	1	-10	17	-5	-11
C/C(=N\NC(=O)c1cc(-c2ccncc2)nc2ccccc12)c1ccc(OC(F)F)cc1	1	-8	-7	89*	-13
Cc1cc([N+](=O)[O-])nn1CC(=O)NCc1ccco1	1	-5	-22	50*	-4
CC(=O)N1CCc2c(sc3c2c(=O)n(-c2ccccc2)c(=O)n3Cc2ccccc2Cl)C1	-1	10	-16	98*	5
Cc1ccc[n+](-c2nc([O-])sc2C=O)c1	81*	-9	-3	-1	-11
O=C(c1c[nH]c(C(=O)C(Cl)(Cl)Cl)c1)c1ccc(F)cc1Cl	-1	-15	16	71*	2
O=C(NCCOC(=O)c1ccc(Cl)cc1)c1cccnc1	0	.	-7	-5	2
O=C(CSc1nnc2c3ccccc3c3ccccc3c2n1)Nc1ccccc1	1	.	-8	97*	-18
CCOc1cc(C2C(C#N)=C(N)OC(C)=C2C(C)=O)cc(Br)c1O (configuration not stated)	-2	-13	-6	-6	-10
Cc1ccc(CSC2=NCCN2S(=O)(=O)c2ccccc2)cc1	1	-5	2	100*	-18
C=C(C(=O)c1ccccc1)C(C)C(=C)C(=O)c1ccccc1	0	6	14	100*	-9
Cc1cc(C)n2ncc(C(=O)NCCc3ccccc3)c2n1	0	.	-1	2	15
Cc1ccccc1-c1nnn(CC(=O)Nc2ccc3c(c2)OCO3)n1	1	4	2	-6	-4
SMILES	S1P4 agonist	S1P3 antag	S1P4 antag	Lmaj promast	Mdm2 ligase inh
CC(NCc1ccc(-c2ccccc2)cc1)C(O)c1ccccc1 (configuration not stated)	-1	6	-10	99*	5
Cc1sc2nc(-c3ccccc3)[nH]c(=O)c2c1-c1ccccc1	1	-10	0	-1	4
O=c1c2c(nc3nc(NCc4cccc(Cl)c4)[nH]n13)CCC2	0	-17	-23	-5	-4
CCn1c(=O)c2cc(C(=O)N3CCCC3)sc2c2ccccc21	-1	57*	-4	8	-7
O=C(CN1CCC(O)(c2ccccc2F)CC1)NCCc1c[nH]c2ccccc12	-1	-16	-22	21	-4
Cc1ccc(CN=c2c([N+](=O)[O-])nn(-c3cccc(Cl)c3)n2O)cc1	0	-7	-6	20	-3
COc1ccc(C(=O)N/C(=C\c2ccc3c(c2)OCO3)C(=O)Nc2cccc(C(=O)O)c2)cc1	-2	-10	-1	-11	-10
CCCOc1ccc(C2C(=O)N(C3CCCCC3)CC(=O)N2C2CC2)cc1OC (configuration not stated)	0	.	2	2	-5
c1cncc(C(c2nnnn2C2CCCCC2)N2CCCCC2)c1 (configuration not stated)	1	-5	-14	29	-3
CCCCCCCCn1c(=O)c(C(=O)OC)c(N)c2ccccc21	0	-1	0	.	-15
NC(=S)NNc1c(F)c(F)c(F)c(F)c1F	3	-2	-9	-6	-5
COc1cc(CNCCN(C)C)c(Br)cc1OCC(=O)NCc1ccccc1	2	-1	-31	99*	-2
COc1ccc2c(c1)CCC1=C2NC(=S)NC1c1ccc(N(C)C)cc1 (configuration not stated)	0	-13	4	90*	-9
COc1ccc(CCNC(=O)CSc2nn(-c3ccccc3)c(=S)s2)cc1OC	6	10	-32	14	0
Oc1ccc(/C=N/Nc2cc(N3CCCC3)nc(N3CCCC3)n2)cc1O	0	4	-9	99*	-5
O=C(N/N=C1\C/C(=N\NC(=O)c2ccncc2)c2ccccc21)c1ccncc1	1	-4	-8	73*	-9
CCN(CC)CCCNc1nc(-c2ccccc2)nc2ccccc12	0	.	-13	72*	-9
COc1ccc(Nc2nc3ccccc3s2)cc1	1	-5	-5	-5	-4
O=C(CSc1n[nH]c(-c2ccccc2)n1)Nc1ccc(Br)cn1	-1	.	2	54*	.
CCOC(=O)C1=C(CNCCc2ccc(Cl)cc2)NC(=O)NC1c1ccc2c(c1)OCO2 (configuration not stated)	0	20	-5	80*	-15
N#CC(c1ccc(Cl)cc1)(c1ncc(C(F)(F)F)cc1Cl)N1CCOCC1 (configuration not stated)	-1	.	-19	0	-21
COCCN1CN(S(=O)(=O)c2ccc(Cl)cc2)c2nc3ccccc3nc21	-3	.	13	77*	-4
Cc1ccc(C(=O)NCCCc2ccccc2)s1	2	14	-11	15	-3

High-throughput results as filed in PubChem BioAssay.
